Experimental data as given in ChEMBL document CHEMBL4359914, “Design, synthesis and biological evaluation of stereo- and regioisomers of amino aryl esters as multidrug resistance (MDR) reversers” (Eur J Med Chem, 2019).
The source made the active and inactive calls. The rule behind the calls is not given here.

Experiments:
[1] = molecular target: T1, ATP-dependent translocase ABCB1 (Homo sapiens, UniProt P08183); test: Inhibition of MDR1 (unknown origin) expressed in MDCK-MDR1 cells assessed as decrease in ATP consumption incubated for 2 hrs by ATPlite luminescence assay; type: cell-based; details: mdck-mdr1, 2 h
T1 sequence (P08183 whole entry): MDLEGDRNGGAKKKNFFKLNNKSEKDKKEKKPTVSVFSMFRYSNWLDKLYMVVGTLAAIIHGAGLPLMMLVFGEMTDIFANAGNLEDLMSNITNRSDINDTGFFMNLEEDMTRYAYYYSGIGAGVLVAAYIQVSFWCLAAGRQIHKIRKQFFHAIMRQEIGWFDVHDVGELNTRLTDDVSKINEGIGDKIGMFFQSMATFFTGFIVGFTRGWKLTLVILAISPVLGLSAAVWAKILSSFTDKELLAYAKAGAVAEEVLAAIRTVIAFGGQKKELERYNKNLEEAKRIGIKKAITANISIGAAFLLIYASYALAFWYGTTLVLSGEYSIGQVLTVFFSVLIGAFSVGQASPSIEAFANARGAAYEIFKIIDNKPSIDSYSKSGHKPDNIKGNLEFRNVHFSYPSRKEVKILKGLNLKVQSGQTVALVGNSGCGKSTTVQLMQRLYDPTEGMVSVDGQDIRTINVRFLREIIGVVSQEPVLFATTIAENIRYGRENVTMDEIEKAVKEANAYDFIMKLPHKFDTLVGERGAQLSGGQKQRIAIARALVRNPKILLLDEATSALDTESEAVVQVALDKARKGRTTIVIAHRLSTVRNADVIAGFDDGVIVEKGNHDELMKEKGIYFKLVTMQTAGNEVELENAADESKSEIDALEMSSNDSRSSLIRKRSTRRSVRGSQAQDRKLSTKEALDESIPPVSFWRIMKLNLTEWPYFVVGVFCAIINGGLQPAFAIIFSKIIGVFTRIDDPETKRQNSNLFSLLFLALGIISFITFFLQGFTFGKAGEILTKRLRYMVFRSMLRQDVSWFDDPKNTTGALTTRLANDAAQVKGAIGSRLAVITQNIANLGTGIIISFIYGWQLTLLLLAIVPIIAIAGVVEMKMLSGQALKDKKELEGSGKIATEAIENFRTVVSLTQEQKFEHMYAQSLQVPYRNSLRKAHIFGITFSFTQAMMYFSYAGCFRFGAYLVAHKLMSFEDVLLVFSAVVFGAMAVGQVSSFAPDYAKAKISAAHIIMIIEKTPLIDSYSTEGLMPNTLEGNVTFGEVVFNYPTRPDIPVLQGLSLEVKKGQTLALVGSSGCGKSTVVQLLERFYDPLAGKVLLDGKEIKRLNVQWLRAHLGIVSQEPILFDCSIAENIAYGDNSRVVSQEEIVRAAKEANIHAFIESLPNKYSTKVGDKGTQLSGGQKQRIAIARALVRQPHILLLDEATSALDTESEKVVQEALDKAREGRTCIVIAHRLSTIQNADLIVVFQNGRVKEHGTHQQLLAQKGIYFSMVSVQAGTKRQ

[2] = tested on: MDCK; test: Cytotoxicity against dog MDCK cells assessed as reduction in cell viability incubated for 24 hrs by MTT assay; type: cell-based; details: Canis lupus familiaris
In short: (§1)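 MDCK parental, MDCK-MDR1 and MDCK-MRP1 cells grown in DMEM high glucose with 10% FBS, 2 mM glutamine, penicillin/streptomycin at 37 °C, 5% CO2. Compound exposure 24 h; viability by MTT. EC50 taken per line; selectivity ratio computed as EC50 parental/EC50 MDR.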

[3] = tested on: MDCK-MDR1; test: Induction of ROS generation in dog MDCK-MDR1 cells at 500 nM incubated for 24 hrs by DCFDA-AM staining based ATPlite luminescence assay; type: functional, cell-based; details: Canis lupus familiaris
In short: (§2)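 MDCK-MRP1 or MDCK-MDR1 cells grown 24 h in fresh medium or with 500 nM compound, with or without 10 mM N-acetyl-cysteine. Intracellular ROS measured fluorimetrically with DCFDA-AM probe, expressed as nmol/mg cellular protein; duplicates, n = 3, means ± SD.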

[4] = molecular target: T2, Broad substrate specificity ATP-binding cassette transporter ABCG2 (Homo sapiens, UniProt Q9UNQ0); test: Inhibition of BCRP (unknown origin) expressed in MDCK cells assessed as increase in Hoechst 33342 accumulation incubated for 30 mins by Hoechst 33342 dye based fluorescence assay; type: cell-based
T2 sequence (Q9UNQ0 whole entry): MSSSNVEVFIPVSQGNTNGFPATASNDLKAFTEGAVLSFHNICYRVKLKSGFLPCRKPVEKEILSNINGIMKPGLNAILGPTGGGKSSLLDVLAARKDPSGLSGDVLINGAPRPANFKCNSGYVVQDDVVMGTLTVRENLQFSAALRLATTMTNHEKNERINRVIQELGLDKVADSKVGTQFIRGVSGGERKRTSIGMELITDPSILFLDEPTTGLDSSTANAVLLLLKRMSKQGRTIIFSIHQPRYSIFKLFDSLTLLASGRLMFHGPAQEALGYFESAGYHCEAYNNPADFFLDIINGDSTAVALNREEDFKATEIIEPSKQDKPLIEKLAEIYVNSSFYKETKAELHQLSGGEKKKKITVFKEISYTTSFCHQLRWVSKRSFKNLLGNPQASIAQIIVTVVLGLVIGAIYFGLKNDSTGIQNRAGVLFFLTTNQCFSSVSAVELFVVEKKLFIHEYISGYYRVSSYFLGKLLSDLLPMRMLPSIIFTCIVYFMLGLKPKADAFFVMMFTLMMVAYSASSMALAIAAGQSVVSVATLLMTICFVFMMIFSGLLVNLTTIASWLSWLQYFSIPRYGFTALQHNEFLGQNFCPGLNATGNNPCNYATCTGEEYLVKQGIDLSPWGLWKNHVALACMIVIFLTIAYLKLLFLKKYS

[5] = Chemical stability of compound assessed as half life in PBS at 1 uM incubated 120 mins by LC-MS/MS analysis; type: physicochemical
In short: (§3)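 Analyte added to PBS or human plasma (healthy volunteer, stored at -80 °C) to 1 μM; incubated at 37 °C for 0, 30, 60 and 120 min, triplicate per time point. Internal standard solution added, centrifuged, supernatant dried under nitrogen and redissolved. Analyte quantified by LC-MS/MS in MRM mode; half-life derived from decay rate k.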

[6] = tested on: MDCK-MDR1; test: Induction of ROS-mediated cell death in dog MDCK-MDR1 cells at 500 nM incubated for 24 hrs by DCFDA-AM staining based ATPlite luminescence assay; type: functional; details: Canis lupus familiaris
In short: (§4)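 Viability by ATPlite luminescence; untreated cell RLU set as 100%, results as % viable cells vs untreated. Quadruplicates, n = 3, means ± SD.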

[7] = molecular target: T1, ATP-dependent translocase ABCB1; test: Inhibition of P-gp in human K562/DOX cells assessed as drug level causing maximum increase in nuclear pirarubicin concentration incubated for 30 mins by fluorescence based assay relative to control; type: cell-based; details: 0.5 h
[8] = molecular target: T1, ATP-dependent translocase ABCB1; test: Inhibition of P-gp in human K562/DOX cells assessed as drug level causing 50% increase in nuclear pirarubicin concentration incubated for 30 mins by fluorescence based assay; type: cell-based; details: read-out: I0.5
[9] = molecular target: T1, ATP-dependent translocase ABCB1; test: Inhibition of P-gp (unknown origin) expressed in MDCK-MDR1 cells assessed as increase in calcein-AM accumulation incubated for 30 mins by calcein-AM dye based fluorescence assay; type: cell-based
[10] = tested on: MDCK-MDR1; test: Induction of ROS-mediated cell death in dog MDCK-MDR1 cells at 500 nM incubated for 24 hrs in presence of NAC by DCFDA-AM staining based ATPlite luminescence assay; type: functional; details: Canis lupus familiaris; in short: as §4
[11] = tested on: MDCK-MDR1; test: Cytotoxicity against dog MDCK-MDR1 cells assessed as reduction in cell viability incubated for 24 hrs by MTT assay; type: functional, cell-based; details: Canis lupus familiaris, MDCK-MDR1, 24 h; in short: as §1
[12] = Stability of compound in human plasma assessed as half life at 1 uM incubated for 120 min by LC-MS/MS analysis; type: ADME, cell-free; in short: as §3
[13] = molecular target: T3, BCRP (ABCG2) (Homo sapiens, UniProt Q9UNQ0); test: Inhibition of BCRP (unknown origin) expressed in MDCK cells assessed as increase in Hoechst 33342 accumulation at upto 100 uM incubated for 30 mins by Hoechst 33342 dye based fluorescence assay; type: cell-based; details: MDCK cells expressing BCRP, probe Hoechst 33342
T3 sequence (Q9UNQ0 whole entry): T2 sequence (Q9UNQ0 whole entry)

[14] = tested on: MDCK; test: Induction of ROS-mediated cell death in dog MDCK cells expressing MRP1 at 500 nM incubated for 24 hrs by DCFDA-AM staining based ATPlite luminescence assay; type: functional; details: Canis lupus familiaris; in short: as §4
[15] = tested on: MDCK; test: Induction of ROS generation in dog MDCK cells over expressing MRP1 at 500 nM incubated for 24 hrs by DCFDA-AM staining based ATPlite luminescence assay; type: functional, cell-based; details: Canis lupus familiaris; in short: as §2
[16] = molecular target: P-gp (ABCB1) (Homo sapiens, UniProt P08183); test: Inhibition of P-gp (unknown origin) in […] MDCK-MDR1 cells assessed as increase in doxorubicin-induced cytotoxicity at 500 nM […] by MTT assay relative to control; type: cell-based; details: probe doxorubicin
Sequence of P-gp (ABCB1) (P08183 whole entry): as the sequence (P08183 whole entry) above

[17] = tested on: MDCK; test: Cytotoxicity against dog MDCK cells expressing MRP1 assessed as reduction in cell viability incubated for 24 hrs by MTT assay; type: functional, cell-based; details: Canis lupus familiaris; in short: as §1
[18] = tested on: MDCK; test: Induction of ROS-mediated cell death in dog MDCK cells expressing MRP1 at 500 nM in presence of NAC incubated for 24 hrs by DCFDA-AM staining based ATPlite luminescence assay; type: functional; details: Canis lupus familiaris; in short: as §4

| inhibition (INH) [1] | EC50 ([4]; read-out: EC50) | half-life at 1 µM [5] | Alpha max [7] | IC50 [8] | EC50 [9] | half-life at 1 µM [12] | EC50 ([4]; mdck) | inhibition at 0.5 h [13] | Structure (SMILES) | EC50 [2] | Activity [3] | Activity [6] | Activity [10] | EC50 [11] | Activity [14] | Activity [15] | inhibition at 24 h, 0.5 µM [16] | EC50 [17] | Activity [18] |
| --- | --- | --- | --- | --- | --- | --- | --- | --- | --- | --- | --- | --- | --- | --- | --- | --- | --- | --- | --- |
| Not Active | 6.4 µM | ≥ 4 h | 0.89 | 0.54 µM | 0.55 µM | ≥ 4 h | – | – | COc1cc(/C=C/C(=O)OCCCN(C)C[C@H](C)COC(=O)c2cc(OC)c(OC)c(OC)c2)cc(OC)c1OC | 100 µM | Active | Active | Active | 40 µM | – | – | – | – | – |
| Not Active | – | ≥ 4 h | 0.99 | 0.4 µM | 1 µM | 0.483 h | Not Active | 0% | COc1cc(/C=C/C(=O)OC[C@H](C)CN(C)CCCCCOC(=O)c2cc(OC)c(OC)c(OC)c2)cc(OC)c1OC | – | – | – | – | – | – | – | – | – | – |
| Not Active | 41 µM | ≥ 4 h | 0.72 | 0.35 µM | 0.31 µM | ≥ 4 h | – | – | COc1cc(/C=C/C(=O)OCCCCCN(C)C[C@@H](C)COC(=O)c2cc(OC)c(OC)c(OC)c2)cc(OC)c1OC | 100 µM | – | – | – | – | Active | Active | 30% | 11.7 µM | Active |
